Assay outcomes as filed in PubChem.
Compounds with a hit are over-represented: about 3.7% of the library has one in this group of screens.
RAM inhibit – blocks the yeast RAM network; S. cerevisiae dse1pr::URA3 reporter, 5-FOA growth OD615, 2 d; analog-sensitive cbk1-as2 kinase mutant strain; inhibition, % at 50 µM; 190,000 compounds, 1.8% hits;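 active = inhibition above a set limit, 3 SD over mean compound inhibition, cut at about 8.4% in these data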;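 note: inhibition rescues growth on 5-FOA so higher OD means more RAM inhibition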
BB579 growth dn – chemicals that inhibit yeast BB579 growth in restrictive medium (lifespan-shortening candidates). AID 804. 140,000 compounds, 0.51% hits. S. cerevisiae BB579 growth, OD615, 48 h. inhibition, % at 10 µM;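 active = inhibition above a set limit, 3 SD over the mean compound inhibition, cut at about 44% in these data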
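System: Saccharomyces cerevisiae DeaD strain BB579, replicative lifespan model yeast. Buffer or medium: restrictive glucose-based CSMM-D medium. Doses: one dose, 10 µM compound with 0.25% DMSO. Timing: 4 h preincubation and 48 h exposure at 30 °C. Detection: turbidity as optical density at 615 nm. Benchmarks: amphotericin B 10 µg/mL, positive.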
INS promoter inh – TRM-6 insulin promoter activity inhibition; 130,000 compounds, 0.9% hits; TRM-6 cells, insulin promoter-eGFP reporter, imaging; reporter expression induced with tamoxifen; inhibition, % at 2 µM; AID 1273;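 active = inhibition above the mean plus 3 SD, with well images judged a real hit on visual review, cut at about 60% in these data, passing the limit was not always enough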
Yeast lifespan up – yeast lifespan extension; inhibition of the nicotinamide effect, % at 10 µM; S. cerevisiae growth with nicotinamide, OD615; deaD strain in restrictive glucose medium; 130,000 compounds, 0.68% hits;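 active = inhibition above a set limit, placed 3 SD over the median of all compounds, cut at about 26% in these data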
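Assay system: DeaD-strain S. cerevisiae. Medium: CSMM-D glucose medium, restrictive. Reagent: nicotinamide, 1.5 mM, co-present with compound. Compound: 10 µM single point, 0.25% DMSO. Schedule: culture preincubation 4 h, compound exposure 48 h, both 30 °C. Detection: absorbance at 615 nm.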
Efa HMGR inh – blocks class II HMG-CoA reductase of Enterococcus faecalis. inhibition, % at 10 µM. 190,000 compounds, 0.41% hits. purified E. faecalis HMGR, NADPH absorbance 340 nm kinetic;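 active = inhibition above a set limit, the median over all tested compounds plus 3 SD, cut at about 9.5% in these data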;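 note: enzyme runs in reverse so mevalonate oxidation gives rising NADPH absorbance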
Each line names hits and unclear results; the compound was inactive in the other large screens.

CCn1c(=O)c(C(=O)NNS(=O)(=O)c2ccc(Cl)cc2)c(O)c2ccccc21	Yeast lifespan up 28 (no result: INS promoter inh)
O=C(O)C1Nc2c(O)cc(Cl)c([N+](=O)[O-])c2C2C=CCC12 (stereo not given)	Efa HMGR inh 13 (no result: BB579 growth dn, Yeast lifespan up)
COc1ccc(N(C)S(=O)(=O)c2cccc(C(=O)Nc3nc4ccccc4[nH]3)c2)cc1	INS promoter inh 71.4 (no result: BB579 growth dn, Yeast lifespan up)
COc1ccc(-c2nc3oc4cc(OC)ccc4c(=O)c3c(=O)n2Cc2ccco2)cc1	Yeast lifespan up 27
O=C(CCN1C(=O)/C(=C/c2ccccc2)SC1=S)NNC(=O)c1cccnc1	RAM inhibit 9.6 (no result: INS promoter inh)
O=C(CN1CCN(CC(=O)Nc2ccccc2C(F)(F)F)CC1)Nc1ccccc1F	INS promoter inh 85
COc1ccc(COc2cc(-c3cccc(OC)c3)nc3ccc(NC(=O)c4ccc(OC)cc4)cc23)cc1	none
CCc1nnc(NC(=O)c2cccc(S(=O)(=O)N(C)c3ccccc3)c2)s1	Yeast lifespan up 71.5
CN(c1cccc(NC(=O)CN(c2ccc(Cl)c(Cl)c2)S(=O)(=O)c2ccccc2)c1)S(C)(=O)=O	RAM inhibit 9.7, Yeast lifespan up 29
Brc1cccc(-c2cnco2)c1	none (no result: BB579 growth dn, INS promoter inh, Yeast lifespan up)
O=c1cc(O)c2c(=O)n(-c3ccccc3)c3ccccc3c2o1	none (no result: INS promoter inh)
OCC1(CCOc2ccccc2)CCN(Cc2nc3ccc(F)cc3[nH]2)CC1	none (no result: BB579 growth dn, Yeast lifespan up)
COc1cccc(/C=C/C(=O)c2c(O)cc(C)oc2=O)c1O	Yeast lifespan up 47
Nc1nc(COc2ccc(F)cc2Cl)nc(N2CCCCC2)n1	none (no result: BB579 growth dn, Yeast lifespan up)
C=CCn1c(COc2ccccc2)nnc1SCC(=O)Nc1ccc2c(c1)OCCO2	none
COc1ccc(N2CC(NC(=O)N3CCc4ccccc43)CC2=O)cc1OC (stereo not given)	none (no result: BB579 growth dn, Yeast lifespan up)
Cc1ccc(OCC(=O)N2CCCCCC2)c(C)c1	none
O=C(O)c1cccc(N/N=C/c2sc(N3CCOCC3)nc2-c2ccccc2)c1	none
CCN(CC)c1ccc(/C=C(\C#N)C(=O)c2ccc(Br)cc2)cc1	RAM inhibit 9.2 (no result: INS promoter inh)
CCN(CC)c1ccc(NC(=O)COC(=O)COc2ccccc2[N+](=O)[O-])cc1	none (no result: INS promoter inh)
O=C(CN1C(=O)CC(c2ccccc2)S(=O)(=O)c2ccccc21)N1CCOCC1 (stereo not given)	none (no result: BB579 growth dn, Yeast lifespan up)
CCO[C@@H]1OC(C(=O)NCc2ccccc2)=C[C@H](c2ccc(C(F)(F)F)cc2)[C@H]1CCCO	none (no result: BB579 growth dn, INS promoter inh, Yeast lifespan up)
COCCCN(C(=S)Nc1ccc(C)cc1Cl)C(C)c1ccncc1 (stereo not given)	none
CCOC(=O)C1=C(O)/C(=C/c2cn(CC(=O)N3CCCC3)c3ccccc23)SC1=Nc1ccccc1	RAM inhibit 9.1 (no result: Yeast lifespan up)
COc1ccc(C(=O)NCc2cc(C)nc3ccccc23)cc1OC	INS promoter inh 100 (no result: BB579 growth dn, Yeast lifespan up)
O=C(NCc1cccnc1)c1cccn2c(=O)c3sccc3nc12	none (no result: INS promoter inh)
CCOC(=O)c1cc2cc([N+](=O)[O-])cc(OC)c2oc1=O	none (no result: BB579 growth dn, Yeast lifespan up)
COc1cccc(OC)c1OCCN(C)C	INS promoter inh 70
CCSc1nc2ccccc2n1S(=O)(=O)c1ccccc1	BB579 growth dn 46 (no result: INS promoter inh)
O=[N+]([O-])c1ccccc1-c1cc(-c2cc(Cl)ccc2O)n[nH]1	BB579 growth dn 96
Cn1cnnc1SC1c2cccc3cccc(c23)C1NS(=O)(=O)c1ccccc1 (stereo not given)	none
O=C1C2CCCN2C(=O)N1CCCCN1CCN(c2cccc(Cl)c2)CC1 (stereo not given)	none
Cc1ccc(/C=N/NC(=O)c2ccco2)s1	none (no result: INS promoter inh)
CCCc1nc2ccccc2c(C(=O)OC(C)C(=O)NCc2ccc3c(c2)OCO3)c1CC (stereo not given)	none
CC1CCC(C(C)C)C(OC(=O)CSc2n[nH]c(=O)[nH]c2=O)C1 (stereo not given)	Yeast lifespan up 48
Cc1ccc(C(=O)NCC(=O)N/N=C/c2sccc2C)cc1[N+](=O)[O-]	none (no result: BB579 growth dn, INS promoter inh, Yeast lifespan up)
COC(=O)c1ccccc1NC(=O)COc1ccc(S(=O)(=O)NC(C)C)cc1	none (no result: BB579 growth dn, INS promoter inh, Yeast lifespan up)
Cc1[nH]nc2ncc(C(=O)c3ccccc3O)cc12	INS promoter inh 80
COc1ccc(C2NC(=O)c3sc4nc(C)c(C(C)=O)c(-c5ccc(Cl)cc5)c4c3N2)cc1 (stereo not given)	RAM inhibit 10 (no result: INS promoter inh)
COc1ccc(CCN2C(=O)c3[nH]nc(-c4ccccc4O)c3C2c2cccc(Cl)c2)cc1 (stereo not given)	none
CCOC(=O)c1c(NC(=O)CSc2nnc(C)s2)sc2c1CCC(C)C2 (stereo not given)	RAM inhibit 8.9 (no result: Yeast lifespan up)
O=C(NCc1ccccc1)c1cccc(COc2ccccc2Cl)c1	RAM inhibit 8.6 (no result: INS promoter inh)
O/N=C/c1ccc(OCc2ccccc2)c(Br)c1	BB579 growth dn 45
COc1ccc(-c2noc(-c3cccnc3)n2)cc1OC	none (no result: BB579 growth dn, Yeast lifespan up)
CCOc1ccc(OCCSc2nc3ccccc3[nH]2)cc1	none (no result: Yeast lifespan up)
O=C(O)CSc1nc(-c2ccccc2)nc2c1oc1ccccc12	RAM inhibit 9.8
O=C(CCc1ccccc1)NCCCN1CCOCC1	Yeast lifespan up 66 (no result: INS promoter inh)
COc1ccc(N2CCN(C(=O)CCCn3c(=O)[nH]c4cc(Cl)ccc4c3=O)CC2)cc1	INS promoter inh 74
CC(C)N(Cc1nc(-c2ccc3c(c2)OCO3)no1)Cc1nccn1C	none (no result: BB579 growth dn, INS promoter inh, Yeast lifespan up)
CCN(CC)CCN(C(=O)c1ccc(S(=O)(=O)N2CCCCC2)cc1)c1nc2cc3c(cc2s1)OCO3	INS promoter inh 75 (no result: BB579 growth dn, Yeast lifespan up)
Cc1cc(C(=O)c2ccc(Cl)cc2)c(NC(=O)CCl)s1	none
CCCCCCNC(=O)c1c(O)c2cccc3c2n(c1=O)CCC3	none (no result: INS promoter inh)
O=C(N/N=C/c1ccccc1Br)C1CC1	none (no result: BB579 growth dn, INS promoter inh, Yeast lifespan up)
CCN(CC(=O)NC1CCS(=O)(=O)C1)C(=O)/C=C/c1cccs1 (stereo not given)	none (no result: BB579 growth dn, Yeast lifespan up)
N#Cc1c(SCC(N)=O)nsc1SCc1ccc(Cl)cc1	RAM inhibit 9.2
CCCCC1(CC(=O)OCC)C(=O)N(c2ccccc2)N(c2ccccc2)C1=O	none
COc1ccc(/C=N/Nc2nc(Nc3ccccc3)nc(N3CCCCC3)n2)cc1OC	none
COC(=O)c1ccc(CSc2cc(C)c3cc(C)cc(C)c3n2)o1	none (no result: BB579 growth dn, INS promoter inh, Yeast lifespan up)
O=C(CN1CCOc2ccccc21)NCc1ccc(F)cc1	INS promoter inh 60
Cc1ccc(NS(=O)(=O)c2ccc(OCC(N)=O)cc2)cc1	none (no result: BB579 growth dn, Yeast lifespan up)
N#Cc1c(SCC(N)=O)nsc1SCc1ccccc1Cl	none
Cc1ccnc(SCC(=O)c2cc3ccccc3o2)n1	none (no result: BB579 growth dn, INS promoter inh, Yeast lifespan up)
COc1ccc(-c2noc(-c3ccccc3-c3ccccc3)n2)cc1OC	RAM inhibit 11
COc1ccc(NS(=O)(=O)c2cc(NC(=O)[C@@H](NC(=O)c3ccccc3)C(C)C)ccc2C)cc1	RAM inhibit 8.6
Cc1ccc(C(=O)NC(=S)Nc2cccc(-c3nc4ccccc4s3)c2)cc1	Efa HMGR inh 10 (no result: INS promoter inh)
c1ccc(-c2ccccc2-c2nc(-c3ccncc3)no2)cc1	INS promoter inh 79
CCCc1ccc(Oc2cn[nH]c2-c2ccc(O)cc2O)cc1	none
CCC(C)N=C1Sc2nc3ccc(C)cc3cc2CN1CCOC (stereo not given)	Efa HMGR inh 9.6 (no result: BB579 growth dn, Yeast lifespan up)
CCOC(=O)N1CCC(=C2c3ccc(Cl)cc3CCc3cccnc32)CC1	Yeast lifespan up 33
